One assay concerns MDA-MB-231. As to the kind of experiment: Antiproliferative activity against human MDA-MB-231 cells incubated for 72 hrs by MTT assay. It counts as functional, cell-based. Particulars: MDA-MB-231, 72 h. The method in brief: (§1)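 Cells seeded at 5 × 10^3/well and allowed to attach overnight, then washed with PBS. Compound diluted from 10 mM DMSO stock into medium (100 ng/mL HGF added for c-Met-expressing cells), in triplicate, 72 h at 37 °C. MTT added for 4 h, formazan dissolved in DMSO, absorbance read at 570 nm. Cell numbers taken from a standard curve; IC50 calculated.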

The next assay deals with MCF7. As to the kind of experiment: Antiproliferative activity against human MCF7 cells incubated for 72 hrs by MTT assay. It counts as functional, cell-based. To be noted: MCF7, 72 h. The method in brief:
as §1

Consider `CCOc1ccccc1C1CC(=O)c2c(c(C)c(O)c3c2OC2=CC(O)=C(C(C)=O)C(=O)[C@]23C)O1` (stereo partly drawn), for which the IC50 – broadly, the concentration needed to halve the response being measured – with MDA-MB-231 turned out to be 6130 nM; in the assay with MCF7, 5920 nM.
For the compound `CC(=O)C1=C(O)C=C2Oc3c4c(c(C)c(O)c3[C@]2(C)C1=O)OC(c1ccc(C(=O)O)cc1)CC4=O` (stereo partly drawn), the results for the IC50 with MDA-MB-231 and with MCF7 were 14400 nM and 12800 nM, respectively.
On the same counts, the results for `CCOc1ccc(C2CC(=O)c3c(c(C)c(O)c4c3OC3=CC(O)=C(C(C)=O)C(=O)[C@]34C)O2)cc1` (stereo partly drawn) are 3680 nM and 3360 nM.
On the same counts, the results for `CC(=O)C1=C(O)C=C2Oc3c(C(=O)/C=C/c4ccccc4F)c(O)c(C)c(O)c3[C@]2(C)C1=O` are 3540 nM and 3740 nM.
The matching figures for `CC(=O)C1=C(O)C=C2Oc3c(C(=O)CC(O)c4cc(Cl)cc(Cl)c4)c(O)c(C)c(O)c3[C@]2(C)C1=O` (stereo partly drawn): 4440 nM and 5810 nM.
For `CC(=O)C1=C(O)C=C2Oc3c4c(c(C)c(O)c3[C@]2(C)C1=O)OC(c1ccc(OCc2ccc(F)cc2)cc1)CC4=O` (stereo partly drawn), the results for the 50% inhibitory concentration (IC50) with MDA-MB-231 and in the assay with MCF7 were 5580 nM and 4320 nM, respectively.
On the same counts, the results for `CC(=O)C1=C(O)C=C2Oc3c(C(=O)/C=C/c4ccc(C(=O)O)cc4)c(O)c(C)c(O)c3[C@]2(C)C1=O` are 10600 nM and 9380 nM.
The matching figures for `CC(=O)C1=C(O)C=C2Oc3c(C(=O)/C=C/c4cc(F)cc(F)c4)c(O)c(C)c(O)c3[C@]2(C)C1=O`: 2090 nM and 1820 nM.
On the same counts, the results for `CC(=O)C1=C(O)C=C2Oc3c(C(=O)/C=C/c4ccc(C(C)(C)C)cc4)c(O)c(C)c(O)c3[C@]2(C)C1=O` are 1030 nM and 840 nM.
`CC(=O)C1=C(O)C=C2Oc3c(C(=O)/C=C/c4ccc(C(F)(F)F)cc4)c(O)c(C)c(O)c3[C@]2(C)C1=O`: the IC50 in the assay with MDA-MB-231 came out at 710 nM; in the assay on MCF7 it was 730 nM.
On the same counts, the results for `CC(=O)C1=C(O)C=C2Oc3c(C(=O)/C=C/c4ccc(Cl)cc4Cl)c(O)c(C)c(O)c3[C@]2(C)C1=O` are 1360 nM and 930 nM.
On the same counts, the results for `CC(=O)C1=C(O)C=C2Oc3c4c(c(C)c(O)c3[C@]2(C)C1=O)OC(c1ccc(OCc2ccccc2)cc1)CC4=O` (stereo partly drawn) are 5710 nM and 6530 nM.
On to `CC(=O)C1=C(O)C=C2Oc3c(C(=O)CC(O)c4cc(C(F)(F)F)cc(C(F)(F)F)c4)c(O)c(C)c(O)c3[C@]2(C)C1=O` (stereo partly drawn), for which the IC50 in the assay with MDA-MB-231 amounted to 1560 nM; in the assay with MCF7 it was 5240 nM.
The matching figures for `CC(=O)C1=C(O)C=C2Oc3c(C(=O)/C=C/c4ccc(Cl)cc4)c(O)c(C)c(O)c3[C@]2(C)C1=O`: 2630 nM and 2100 nM.
For `CC(=O)C1=C(O)C=C2Oc3c4c(c(C)c(O)c3[C@]2(C)C1=O)OC(c1ccc(Cl)cc1Cl)CC4=O` (stereo partly drawn), the IC50 in the assay with MDA-MB-231 was 4010 nM; in the assay on MCF7 it was 3640 nM.
For `CC(=O)C1=C(O)C=C2Oc3c(C(=O)/C=C/c4cccc(Cl)c4)c(O)c(C)c(O)c3[C@]2(C)C1=O`, the figures for the IC50 in the assay on MDA-MB-231 and in the assay on MCF7 were 3920 nM and 2700 nM, respectively.
On the same counts, the results for `CC(=O)C1=C(O)C=C2Oc3c(C(=O)/C=C/c4ccc(-c5ccccc5)cc4)c(O)c(C)c(O)c3[C@]2(C)C1=O` are 720 nM and 740 nM.
The matching figures for `COc1cccc(C2CC(=O)c3c(c(C)c(O)c4c3OC3=CC(O)=C(C(C)=O)C(=O)[C@]34C)O2)c1` (stereo partly drawn): 2940 nM and 3730 nM.
On the same counts, the results for `CC(=O)C1=C(O)C=C2Oc3c4c(c(C)c(O)c3[C@]2(C)C1=O)OC(c1c(Cl)cccc1Cl)CC4=O` (stereo partly drawn) are 4310 nM and 4920 nM.
For the compound `CSc1ccc(/C=C/C(=O)c2c(O)c(C)c(O)c3c2OC2=CC(O)=C(C(C)=O)C(=O)[C@]23C)cc1`, the figures for the half-maximal inhibitory concentration (IC50) with MDA-MB-231 and in the assay with MCF7 were 890 nM and 720 nM, respectively.
For `CCCCOc1ccc(/C=C/C(=O)c2c(O)c(C)c(O)c3c2OC2=CC(O)=C(C(C)=O)C(=O)[C@]23C)cc1`, the values for the IC50 with MDA-MB-231 and with MCF7 were 620 nM and 530 nM, respectively.
As to `COc1cc(/C=C/C(=O)c2c(O)c(C)c(O)c3c2OC2=CC(O)=C(C(C)=O)C(=O)[C@]23C)cc(OC)c1OC`, the results for the IC50 in the assay with MDA-MB-231 and in the assay with MCF7 were 1630 nM and 1220 nM, respectively.
On the same counts, the results for `CC(=O)C1=C(O)C=C2Oc3c(C(=O)/C=C/c4cc(Cl)cc(Cl)c4)c(O)c(C)c(O)c3[C@]2(C)C1=O` are 2950 nM and 2440 nM.
On the same counts, the results for `CCOc1ccc(/C=C/C(=O)c2c(O)c(C)c(O)c3c2OC2=CC(O)=C(C(C)=O)C(=O)[C@]23C)cc1` are 840 nM and 710 nM.
The matching figures for `CC(=O)C1=C(O)C=C2Oc3c(C(=O)/C=C/c4ccc(OCCC(C)C)cc4)c(O)c(C)c(O)c3[C@]2(C)C1=O`: 580 nM and 390 nM.
Take `CCOc1ccccc1/C=C/C(=O)c1c(O)c(C)c(O)c2c1OC1=CC(O)=C(C(C)=O)C(=O)[C@]12C`: the results for the IC50 with MDA-MB-231 and in the assay with MCF7 were 2030 nM and 2180 nM, respectively.
The matching figures for `CCSc1ccc(/C=C/C(=O)c2c(O)c(C)c(O)c3c2OC2=CC(O)=C(C(C)=O)C(=O)[C@]23C)cc1`: 730 nM and 540 nM.
Regarding `CCCCOc1ccc(C2CC(=O)c3c(c(C)c(O)c4c3OC3=CC(O)=C(C(C)=O)C(=O)[C@]34C)O2)cc1` (stereo partly drawn), the IC50 with MDA-MB-231 came to 2230 nM; in the assay with MCF7, 2910 nM.
In the case of `CC(=O)C1=C(O)C=C2Oc3c4c(c(C)c(O)c3[C@]2(C)C1=O)OC(c1ccc(OCc2c(F)cccc2Cl)cc1)CC4=O` (stereo partly drawn), the IC50 in the assay with MDA-MB-231 was 4420 nM; with MCF7 it was 3090 nM.
Consider `CC(=O)C1=C(O)C=C2Oc3c(C(=O)/C=C/c4ccccc4)c(O)c(C)c(O)c3[C@]2(C)C1=O`, for which the IC50 in the assay on MDA-MB-231 came out at 5100 nM; with MCF7 it was 4500 nM.
The matching figures for `CC(=O)C1=C(O)C=C2Oc3c(C(=O)/C=C/c4c(F)cccc4F)c(O)c(C)c(O)c3[C@]2(C)C1=O`: 2380 nM and 1960 nM.
The matching figures for `CC(=O)C1=C(O)C=C2Oc3c(C(=O)/C=C/c4ccc(Br)cc4)c(O)c(C)c(O)c3[C@]2(C)C1=O`: 1530 nM and 1130 nM.
`CC(=O)C1=C(O)C=C2Oc3c4c(c(C)c(O)c3[C@]2(C)C1=O)OC(c1ccc(C(F)(F)F)cc1)CC4=O` (stereo partly drawn): the values for the IC50 in the assay on MDA-MB-231 and in the assay on MCF7 were 3930 nM and 4770 nM, respectively.
The matching figures for `COc1cc(F)c(/C=C/C(=O)c2c(O)c(C)c(O)c3c2OC2=CC(O)=C(C(C)=O)C(=O)[C@]23C)cc1OC`: 1150 nM and 930 nM.
Take `COc1ccc(/C=C/C(=O)c2c(O)c(C)c(O)c3c2OC2=CC(O)=C(C(C)=O)C(=O)[C@]23C)cc1`: the half-maximal inhibitory concentration (IC50) came out at 960 nM in the assay with MDA-MB-231 and 970 nM with MCF7.
On the same counts, the results for `CC(=O)C1=C(O)C=C2Oc3c(C(=O)/C=C/c4ccc(OCc5c(F)cccc5Cl)cc4)c(O)c(C)c(O)c3[C@]2(C)C1=O` are 930 nM and 870 nM.
The matching figures for `CC(=O)C1=C(O)C=C2Oc3c4c(c(C)c(O)c3[C@]2(C)C1=O)OC(c1ccccc1)CC4=O` (stereo partly drawn): 8040 nM and 7260 nM.
On the same counts, the results for `CC(=O)C1=C(O)C=C2Oc3c4c(c(C)c(O)c3[C@]2(C)C1=O)OC(c1ccc(C(C)(C)C)cc1)CC4=O` (stereo partly drawn) are 3650 nM and 3430 nM.
As for `CC(=O)C1=C(O)C=C2Oc3c4c(c(C)c(O)c3[C@]2(C)C1=O)OC(c1ccc(C)cc1)CC4=O` (stereo partly drawn), the 50% inhibitory concentration (IC50) came out at 5990 nM with MDA-MB-231 and 4210 nM with MCF7.
